# Assay outcomes (PubChem BioAssay)
# V-ATPase pHluor – alters yeast V-ATPase proton transport | S. cerevisiae, pHLuorin cytosolic pH fluorescence | response, % at 10 µM | 350,000 compounds, 0.37% hits; in the data active = response mostly above about 7.3%, no sharp cut-off; inactive = mostly below about 5.4%; also: actives read high
# rCAG RNA binder – binds r(CAG) RNA repeats; r(CAG) RNA repeat, TO-PRO-1 dye displacement fluorescence; inhibition, % at 3 µM; 370,000 compounds, 1.3% hits;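 active = inhibition above the plate cutoff, the mean of all test compounds on that plate plus 3 SD, cut at about 35% in these data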;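 also: 0% = DMSO alone and 100% = 100 µM mitoxantrone as full dye displacement; higher means more dye released from RNA so lower well fluorescence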
# MPTP block – permeability transition pore inhibition. isolated mouse mitochondria, Ca2+ swelling absorbance, 30 min. inhibition, % at 10 µM. 360,000 compounds, 1.4% hits;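 active = inhibition of 50% or more, scaled per plate between neutral and stimulator controls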;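 also: 0% = DMSO wells given calcium and 100% = 1 mM EGTA wells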
# T cell HTS – T cell immune modulation candidate; 2C CD8+ T cell-vesicle binding, flow cytometry; stronger effect = lower value; response (vesicle binding), % at 7 µM; 330,000 compounds, 0.068% hits; AID 2052;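 active = response, share of CD8 T cells binding vesicles, and their 90th percentile fluorescence all below set limits, cut at about 80% in these data, passing the limit was not always enough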;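 also: values below 100% mean blocked vesicle binding to the CD8+ T cells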
#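 Also added: QL9-peptide-loaded Drosophila micro-vesicles bearing Ld, ICAM-1 and B7-1; Test system: purified 2C TCR transgenic mouse naive CD8+ T cells; Measured by: cytometric PE anti-B7-1 and Alexa647 anti-CD8 signals after 1% paraformaldehyde fixation; Timing: binding step 1.5 h, 37 °C, antibody labelling 20 min, ice.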
# Beta2AR agonist – agonists of human beta-2 adrenergic receptor inducing internalization. P07550. 340,000 compounds, 0.43% hits. Am2.2-beta2AR cells, FAP receptor internalization, flow cytometry. response, % (test concentration not listed);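 active = response above a set limit, near 3 SD of response in nonfluorescent compounds, cut at about 42% in these data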
# Target sequence (P07550 whole entry, looked up): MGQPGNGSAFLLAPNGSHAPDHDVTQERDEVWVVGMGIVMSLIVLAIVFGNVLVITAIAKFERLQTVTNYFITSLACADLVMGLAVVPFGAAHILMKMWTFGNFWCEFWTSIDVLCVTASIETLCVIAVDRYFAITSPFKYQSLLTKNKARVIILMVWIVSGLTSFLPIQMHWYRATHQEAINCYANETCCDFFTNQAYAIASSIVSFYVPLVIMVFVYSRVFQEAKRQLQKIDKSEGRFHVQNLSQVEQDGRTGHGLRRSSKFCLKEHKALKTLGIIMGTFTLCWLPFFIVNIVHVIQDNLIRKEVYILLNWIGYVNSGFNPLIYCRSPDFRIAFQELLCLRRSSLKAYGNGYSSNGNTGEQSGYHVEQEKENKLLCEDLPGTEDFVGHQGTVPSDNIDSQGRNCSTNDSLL
# Exocytosis inh – blocks lytic granule exocytosis; TALL-104 LAMP-1 surface exposure, flow cytometry; cells stimulated with thapsigargin and PMA; inhibition, % at 10 µM; 360,000 compounds, 0.66% hits; AID 651702;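 active = inhibition above about 55%, limit read from the data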
# Starred values were filed as active, the others as inactive; i = inactive; . = no result shown. Sampled rows, rich in hits. Any-hit rate of the full collection: about 3.8%.
SMILES,V-ATPase pHluor,rCAG RNA binder,MPTP block,T cell HTS,Beta2AR agonist,Exocytosis inh
CCC(C(=O)Nc1ccccc1N1CCCC1)c1cccc(Cl)c1 (stereo not drawn),.,0,.,.,.,.
Cc1ccc(NC(=O)CSc2ccc(-c3ccccn3)nn2)c(C)c1,3,-3,0,166,-3,-1
CC(C)C(=O)N1CCC2(CC1)Oc1ccc(Cl)cc1C(=O)C21CC(c2cccnc2)=NO1 (stereo not drawn),0,-3,1,0.0*,-11,-5
Cc1ccc(C)c(OC(=O)c2cncc(Br)c2)c1,-5,0,0,0.0*,-4,1
CCCCc1nnc(NC(=O)CSc2nc(O)c(Cc3ccccc3)c(=O)[nH]2)s1,1,0,-1,179,-8,10
COC(=O)[C@]12C[C@H](CC(=O)NCCC(C)C)C(=O)N(Cc3ccc4c(c3)OCO4)C1=C[C@H](COCc1ccccc1)O[C@@H]2C,.,4,.,.,.,.
c1ccc(CN2CCN(c3ncnc4c3[nH]c3ccccc34)CC2)cc1,4,2,15,252,5,3
COc1ccc(S(=O)(=O)N2CCCCC2)cc1C(=O)N1CCCC1,0,0,-2,0.0*,1,0
O=C(N/N=C/c1cc([N+](=O)[O-])ccc1O)Nc1ccccc1,1,19,4,193,5,1
C=CCn1c(Sc2ncc([N+](=O)[O-])s2)n[nH]c1=O,1,3,5,121,33,58*
CCOC(=O)c1ccc([N+](=O)[O-])c(CS(=O)(=O)c2ccc(Cl)cc2)c1,1,4,0,i,10,7
O=c1oc(-c2ccccc2)cc(Cl)c1Cl,-34,3,0,187,51*,-30
O=C(NCCc1ccccc1)C(=O)c1c[nH]c2ccccc12,1,0,-1,180,3,-2
COC(=O)c1ccc(COc2ccccc2/C=N/Nc2cccc(C(=O)O)c2)cc1,11,16,1,.,2,-2
O=C(CSc1nnc2ccc(-c3ccc(F)cc3)nn12)NCC1CCCO1 (stereo not drawn),-1,1,0,412,-3,-2
CCOc1ccc(CSCCNC(=S)Nc2ccccc2)cc1,-2,-3,46,169,-7,-2
O=C(CSc1nc2ncc(Cl)cc2[nH]1)Nc1cccc(F)c1,2,10,23,428,1,-1
CN(C)c1ccc(C(=O)NC2CCCCN(Cc3cccc(Cl)c3)C2=O)cc1 (stereo not drawn),.,0,.,.,.,.
FC(F)(F)c1cc(C(F)(F)F)c2ccc(N/N=C/c3ccccc3)nc2n1,-7,1,-4,204,2,10
C=CCC12C=C(OC)C(=O)C(C1=O)C1c3ccccc3CC12 (stereo not drawn),.,0,.,.,.,.
COc1ccc(C(C(=O)NC2CCCCC2)N(C(=O)CCl)c2cccc(Cl)c2)cc1 (stereo not drawn),0,-5,0,160,42*,8
COCC(=O)Nc1ccc2c(c1)C(=O)N(C)[C@@H]1CC[C@@H](CC(=O)OC)O[C@H]1CO2,.,1,.,.,.,.
O=C(Nc1ccc(Oc2c(F)c(F)c(F)c(F)c2F)cc1)OC1CCN2Cc3ccccc3N=C12 (stereo not drawn),0,.,0,823,102*,22
COc1ccc(OC)c(NC(=O)CCN2CCCCC2)c1,-2,0,-1,76*,6,0
CCCCCc1cc(=O)oc2c(C(CCN3CCCC(C)C3)c3ccc(N(C)C)cc3)c(OC)cc(OC)c12 (stereo not drawn),-9,.,4,i,17,81*
SMILES,V-ATPase pHluor,rCAG RNA binder,MPTP block,T cell HTS,Beta2AR agonist,Exocytosis inh
Cc1ccc(/C=C2\C(=N)N3N=C(CC(=O)N4CCOCC4)SC3=NC2=O)o1,7,24,-1,252,0,-2
COc1ccc2c(c(-c3ccccc3)cn2C)c1-c1ccccc1,.,1,.,.,.,.
O=C(Nc1ccc(Cl)cc1)C(Cl)C(=O)c1ccccc1 (stereo not drawn),2,6,6,278,26,96*
Nc1nc(-c2ccccn2)nc(N)c1Cc1ccc(Cl)cc1Cl,11*,-4,-3,371,-9,3
CCOC(=O)c1c(NC(=O)C2CCCO2)sc(C)c1C (stereo not drawn),1,-5,1,280,-3,-2
CC1=Nn2c(nnc2-c2ccccc2F)SC1,15*,4,-2,426,8,7
COc1ccc(Cl)cc1NC(=O)CSc1nc2sccc2c(=O)[nH]1,0,45*,-1,172,-1,7
O=C(NCCCN1CCN(c2ccccc2F)CC1)Nc1ccc(F)cc1,-1,-7,-1,568,-5,2
CC(/C=C/c1ccc(O)cc1)=NNc1ccccc1,3,6,0,.,17,59*
CCSC1(SCC)N=C(N)C2(C#N)C(c3ccc(F)cc3)C12C#N (stereo not drawn),0,1,1,278,25,69*
C#CCOCCOCCOCCNc1nc(N2CCN(C(=O)[C@H](Cc3ccc(O)cc3)n3cc([C@@H](N)C(C)CC)nn3)CC2)nc(N2CCN(C(=O)[C@H](Cc3cc4ccccc4[nH]3)n3cc([C@@H](N)C(C)CC)nn3)CC2)n1 (stereo partly drawn),-13,.,-5,726,58*,9
O=C(COC(=O)c1ccccc1)NC1CCCC1,263*,-4,0,312,.,-2
O=C(c1ccoc1)N1CCC2(CC1)Oc1ccc(Cl)cc1C(=O)C21CC(c2cccnc2)=NO1 (stereo not drawn),-1,-5,0,561,-14,-2
O=S(=O)(Nc1ncccn1)c1ccc(-n2cnnn2)cc1,9.5*,0,-1,374,5,-1
Cc1[nH]c2ccccc2c1C(=O)c1c(N)[nH]c(C(=O)c2ccc(Br)cc2)c1-c1ccc(Br)cc1,.,12,.,.,.,.
COC(=O)c1ccc2nc(C3CCCCC3)c(Cc3ccccc3OC)n2c1,.,4,.,.,.,.
CC(=O)Nc1ccc(C=NN=C2c3ccccc3-c3ccccc32)cc1,-7,9,3,.,92*,-1
O=S(=O)(/C=C/c1ccccc1)NCc1ccccc1Cl,-3,-4,0,161,67*,-3
CCc1nnc(NS(=O)(=O)c2ccc(NCc3ccccc3O)cc2)s1,0,15,-2,231,-1,-3
COc1cc(/C=C/C(=O)OCC(=O)c2ccc(OC(F)F)cc2)ccc1O,2,9,1,328,7,67*
Cc1cc(N)c2cc(NC(=O)/C=C/c3ccccc3Cl)ccc2n1,3,.,15,289,73*,15
Cc1ccccc1-n1c(C)nnc1SCC(=O)N(C)C1CCS(=O)(=O)C1 (stereo not drawn),15*,-1,1,326,0,-2
Cc1nc(-c2ccc3c(c2)OCO3)cs1,5,0,-1,440,6,-3
O=S(=O)(c1ccc(F)c(F)c1)N1CCN(CCc2ccccc2)CC1,9.6*,-8,0,125,5,-2
CC1=CC(=O)C=CC1=Nc1ccc(N(C)C)cc1,.,13,8,.,.,84*
